{"source": "paper PMC4964276", "about": "(The Biochemical journal, 2016)", "key": {"[1]": {"test_system": "D/D domain of RIIα (RIIα-D/D(1–44))", "experiment": "Isothermal titration calorimetry", "format": "binding, human", "settings": "ITC, one-site model, 25 °C, pH 7.5; three independent measurements", "procedure,_shortened": "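Run in 20 mM Hepes, pH 7.5, 150 mM NaCl at 25 °C. Cell held RIIα D/D domain at 20 μM, and the syringe held the test AKAP18β(43–83) peptide at 100 μM. There were 25–30 injections of 10–12 μl at 5–20 min intervals. Incremental heat per mole was fitted by non-linear least squares to a one-site model, and protein concentration was adjusted by the fit.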"}, "[2]": {"test_system": "RI subunits of PKA", "settings": "cited from earlier work"}}}
{"substance": "NGGEPDDAELVRLSKRLVENAVLKAVQQY LEETQ NKNKP GE [AKAP18β(43–83)]", "values": [{"measurement": "n (sites)", "setting": "[1]", "value": 0.98, "unit": "sites"}]}
{"substance": "smAKAP: RI-specific AKAP, full-length [reference compound]", "values": [{"measurement": "Binding preference for RI, smAKAP", "setting": "[2]; ref [14]", "value": "preferentially or specifically bind RI"}]}
{"substance": "SKIP: AKAP that preferentially or specifically binds RI", "values": [{"measurement": "Binding preference for RI, SKIP", "setting": "[2]; ref [12],[13]", "value": "preferentially or specifically bind RI"}]}
